How the values were obtained:
[1] = biological target: Histone deacetylase 1 (Homo sapiens, UniProt Q13547); experiment: Inhibition of recombinant full length C-terminal FLAG/His-tagged human HDAC1 (1 to 482 residues) expressed in sf21 cells using RHK-K(Ac)-AMC as substrate by fluorimetric assay
[2] = biological target: Histone deacetylase 4 (Homo sapiens, UniProt P56524); experiment: Inhibition of recombinant N-terminal GST-tagged /C-terminal His-tagged human HDAC4 (627 to 1084 residues) expressed in Baculovirus infected insect cells using Boc-Lys(trifluoroacetyl)-AMC as substrate by fluorimetric assay
[3] = biological target: T1, Histone deacetylase 8 (Homo sapiens, UniProt Q9BY41); experiment: Inhibition of recombinant C-terminal His-tagged human HDAC8 (1 to 377 residues) expressed in Baculovirus infected insect cells using RHK-K(Ac)-AMC as substrate by fluorimetric assay
T1 sequence (Q9BY41 whole entry): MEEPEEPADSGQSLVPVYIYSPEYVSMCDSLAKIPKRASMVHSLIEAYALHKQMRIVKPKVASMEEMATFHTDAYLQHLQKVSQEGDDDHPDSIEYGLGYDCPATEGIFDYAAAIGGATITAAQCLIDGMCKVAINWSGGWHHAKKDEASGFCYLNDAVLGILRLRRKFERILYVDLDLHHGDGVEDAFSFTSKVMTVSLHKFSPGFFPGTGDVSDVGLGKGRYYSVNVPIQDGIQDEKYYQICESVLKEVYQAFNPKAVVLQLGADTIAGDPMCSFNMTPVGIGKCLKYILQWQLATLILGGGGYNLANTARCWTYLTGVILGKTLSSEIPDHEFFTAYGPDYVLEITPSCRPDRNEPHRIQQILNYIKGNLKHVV

[4] = biological target: Histone deacetylase 9 (Homo sapiens, UniProt Q9UKV0); experiment: Inhibition of human HDAC9 using Boc-Lys(trifluoroacetyl)-AMC as substrate by fluorimetric assay
[5] = biological target: T2, Polyamine deacetylase HDAC10 (Homo sapiens, UniProt Q969S8); experiment: Inhibition of human HDAC10 using RHKK-Ac as substrate by fluorimetric assay
T2 sequence (Q969S8 whole entry): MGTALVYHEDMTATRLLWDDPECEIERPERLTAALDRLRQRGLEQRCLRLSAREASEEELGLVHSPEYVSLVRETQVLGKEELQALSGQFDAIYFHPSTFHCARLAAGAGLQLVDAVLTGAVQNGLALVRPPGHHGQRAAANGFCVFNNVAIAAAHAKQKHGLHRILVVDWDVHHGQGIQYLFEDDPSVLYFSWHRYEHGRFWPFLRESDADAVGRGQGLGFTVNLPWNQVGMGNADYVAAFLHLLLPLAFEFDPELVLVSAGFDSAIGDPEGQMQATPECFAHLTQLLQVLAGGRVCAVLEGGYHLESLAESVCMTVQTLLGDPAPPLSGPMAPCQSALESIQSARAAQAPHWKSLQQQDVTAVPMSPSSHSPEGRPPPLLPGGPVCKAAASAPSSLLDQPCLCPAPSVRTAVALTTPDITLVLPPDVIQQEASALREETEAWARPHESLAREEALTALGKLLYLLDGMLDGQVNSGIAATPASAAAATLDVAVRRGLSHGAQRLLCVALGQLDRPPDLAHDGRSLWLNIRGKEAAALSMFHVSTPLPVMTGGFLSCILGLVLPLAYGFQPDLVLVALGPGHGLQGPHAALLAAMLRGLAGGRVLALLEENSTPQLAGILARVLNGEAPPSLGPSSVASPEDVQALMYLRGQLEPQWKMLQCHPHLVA

[6] = biological target: T3, Histone deacetylase 11 (Homo sapiens, UniProt Q96DB2); experiment: Inhibition of recombinant C-terminal His-tagged human HDAC11 (1 to 347 residues) expressed in Baculovirus infected insect cells using RHKK-Ac as substrate by fluorimetric assay
T3 sequence (Q96DB2 whole entry): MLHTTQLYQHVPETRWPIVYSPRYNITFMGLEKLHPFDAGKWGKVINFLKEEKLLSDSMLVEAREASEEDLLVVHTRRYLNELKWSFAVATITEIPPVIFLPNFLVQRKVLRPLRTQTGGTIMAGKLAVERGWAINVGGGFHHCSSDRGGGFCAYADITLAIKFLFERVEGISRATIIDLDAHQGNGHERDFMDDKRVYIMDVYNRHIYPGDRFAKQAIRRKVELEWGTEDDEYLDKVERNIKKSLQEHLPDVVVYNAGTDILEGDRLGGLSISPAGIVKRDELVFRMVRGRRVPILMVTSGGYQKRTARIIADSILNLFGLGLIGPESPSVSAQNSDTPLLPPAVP

[7] = species on record: Homo sapiens; experiment: Selectivity ratio of IC50 for recombinant full length C-terminal GST-tagged human HDAC2 (1 to 488 residues) to IC50 for recombinant N-terminal GST-tagged human HDAC6 (1 to 1215 residues)
[8] = species on record: Homo sapiens; experiment: Selectivity ratio of IC50 for human recombinant full length C-terminal His-tagged HDAC3 (1 to 428 residues)/N-terminal GST-tagged NCOR2 (395 to 489 residues) to IC50 for recombinant N-terminal GST-tagged human HDAC6 (1 to 1215 residues)
[9] = species on record: Homo sapiens; experiment: Selectivity ratio of IC50 for recombinant N-terminal GST-tagged /C-terminal His-tagged human HDAC4 (627 to 1084 residues) to IC50 for recombinant N-terminal GST-tagged human HDAC6 (1 to 1215 residues)
[10] = species on record: Homo sapiens; experiment: Selectivity ratio of IC50 for recombinant N-terminal GST-tagged human HDAC7 (518 to 991 residues) to IC50 for recombinant N-terminal GST-tagged human HDAC6 (1 to 1215 residues)
[11] = system: Kasumi 1; experiment: Antiproliferative activity against human Kasumi-1 cells after 72 hrs by resazurin dye-based assay; format: functional, cell-based; settings: Kasumi 1, 72 h
Procedure, shortened: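 KASUMI-1 cells incubated with compounds for 72 hr; viability read with resazurin reagent. IC50 taken as the mean of three experiments, each run in duplicate.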

Chain of Histone deacetylase 4 (P56524 whole entry, the tested form may be a part): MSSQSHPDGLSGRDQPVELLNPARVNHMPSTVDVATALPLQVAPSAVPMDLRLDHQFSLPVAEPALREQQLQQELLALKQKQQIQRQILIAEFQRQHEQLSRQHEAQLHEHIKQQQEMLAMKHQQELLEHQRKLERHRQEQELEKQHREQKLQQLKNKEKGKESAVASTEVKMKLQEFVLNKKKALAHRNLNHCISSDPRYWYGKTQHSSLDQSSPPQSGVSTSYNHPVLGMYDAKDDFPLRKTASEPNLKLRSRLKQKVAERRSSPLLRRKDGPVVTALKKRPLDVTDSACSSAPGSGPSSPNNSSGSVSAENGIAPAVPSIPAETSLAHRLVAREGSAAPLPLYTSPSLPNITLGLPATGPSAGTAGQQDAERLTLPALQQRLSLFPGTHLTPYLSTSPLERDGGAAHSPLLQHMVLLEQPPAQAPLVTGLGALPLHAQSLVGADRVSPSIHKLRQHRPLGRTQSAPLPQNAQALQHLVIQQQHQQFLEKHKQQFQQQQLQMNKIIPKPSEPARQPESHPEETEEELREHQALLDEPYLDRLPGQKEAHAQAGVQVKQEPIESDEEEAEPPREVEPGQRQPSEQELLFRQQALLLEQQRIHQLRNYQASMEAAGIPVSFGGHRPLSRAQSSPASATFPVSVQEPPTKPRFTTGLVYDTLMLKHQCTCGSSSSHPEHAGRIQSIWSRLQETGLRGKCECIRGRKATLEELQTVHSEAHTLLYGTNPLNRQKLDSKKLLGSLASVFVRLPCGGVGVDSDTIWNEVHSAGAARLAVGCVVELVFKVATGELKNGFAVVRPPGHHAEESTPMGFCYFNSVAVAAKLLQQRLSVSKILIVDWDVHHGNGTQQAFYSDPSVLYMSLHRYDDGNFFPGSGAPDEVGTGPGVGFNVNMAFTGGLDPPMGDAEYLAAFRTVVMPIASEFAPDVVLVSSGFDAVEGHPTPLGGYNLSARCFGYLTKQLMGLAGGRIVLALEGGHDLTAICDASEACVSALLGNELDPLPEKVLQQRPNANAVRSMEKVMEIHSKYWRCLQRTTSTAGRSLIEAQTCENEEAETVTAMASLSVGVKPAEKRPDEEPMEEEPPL
Chain of Histone deacetylase 1 (Q13547 whole entry, the tested form may be a part): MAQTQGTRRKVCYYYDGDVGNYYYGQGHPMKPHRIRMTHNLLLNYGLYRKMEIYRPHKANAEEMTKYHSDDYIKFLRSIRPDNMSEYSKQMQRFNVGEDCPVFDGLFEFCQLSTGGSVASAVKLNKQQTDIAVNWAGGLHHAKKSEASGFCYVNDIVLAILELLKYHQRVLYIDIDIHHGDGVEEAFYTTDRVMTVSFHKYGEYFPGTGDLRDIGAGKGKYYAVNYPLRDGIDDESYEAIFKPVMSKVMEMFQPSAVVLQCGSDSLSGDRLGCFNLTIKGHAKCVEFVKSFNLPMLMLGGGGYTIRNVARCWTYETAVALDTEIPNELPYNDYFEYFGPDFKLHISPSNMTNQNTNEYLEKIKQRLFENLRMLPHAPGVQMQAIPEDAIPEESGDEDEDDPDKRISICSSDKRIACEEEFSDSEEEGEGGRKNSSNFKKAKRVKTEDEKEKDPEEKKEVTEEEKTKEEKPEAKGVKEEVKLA
Chain of Histone deacetylase 9 (Q9UKV0 whole entry): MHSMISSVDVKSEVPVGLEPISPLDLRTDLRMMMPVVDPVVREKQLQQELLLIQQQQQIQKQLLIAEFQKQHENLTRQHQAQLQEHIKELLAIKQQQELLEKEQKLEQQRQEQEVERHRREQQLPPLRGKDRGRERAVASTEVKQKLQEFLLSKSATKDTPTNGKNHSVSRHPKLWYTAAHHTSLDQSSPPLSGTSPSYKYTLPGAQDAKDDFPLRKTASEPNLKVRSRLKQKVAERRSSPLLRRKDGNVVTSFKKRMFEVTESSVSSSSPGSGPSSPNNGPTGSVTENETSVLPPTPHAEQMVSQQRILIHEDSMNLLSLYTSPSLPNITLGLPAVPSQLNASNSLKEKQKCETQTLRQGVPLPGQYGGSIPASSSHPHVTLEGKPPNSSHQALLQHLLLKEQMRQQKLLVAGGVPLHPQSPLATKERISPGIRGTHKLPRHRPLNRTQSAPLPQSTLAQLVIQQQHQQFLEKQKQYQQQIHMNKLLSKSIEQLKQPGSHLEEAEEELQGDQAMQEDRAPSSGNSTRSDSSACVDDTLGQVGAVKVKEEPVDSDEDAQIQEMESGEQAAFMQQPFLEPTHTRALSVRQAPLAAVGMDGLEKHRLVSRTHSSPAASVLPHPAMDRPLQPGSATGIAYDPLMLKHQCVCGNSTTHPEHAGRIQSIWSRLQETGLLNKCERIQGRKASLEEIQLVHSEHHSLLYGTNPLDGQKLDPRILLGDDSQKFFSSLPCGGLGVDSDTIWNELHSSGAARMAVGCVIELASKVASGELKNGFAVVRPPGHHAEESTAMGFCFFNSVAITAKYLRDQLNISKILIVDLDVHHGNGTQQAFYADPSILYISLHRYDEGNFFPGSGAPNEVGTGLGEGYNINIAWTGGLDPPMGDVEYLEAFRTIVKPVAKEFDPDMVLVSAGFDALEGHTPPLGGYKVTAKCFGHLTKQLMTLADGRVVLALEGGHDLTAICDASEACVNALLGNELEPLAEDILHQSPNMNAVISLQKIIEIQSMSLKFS

IC50 [1] [nM] | IC50 [2] [nM] | IC50 [3] [nM] | IC50 [4] [nM] | IC50 [5] [nM] | IC50 [6] [nM] | Ratio IC50 [7] | Ratio IC50 [8] | Ratio IC50 [9] | Ratio IC50 [10] | SMILES | IC50 [11] [nM]
590 | > 10000 | 1520 | > 10000 | 320 | 80 | 88 | 23 | > 2000 | 1900 | CCCNc1ccc2c3c(cccc13)C(=O)N(CCCCCC(=O)NO)C2=O | 96
1980 | 5500 | 2460 | 9300 | 660 | 150 | 240 | 100 to 103 | 1500 | 910 | O=C(CCCCCN1C(=O)c2cccc3c(NCc4ccccc4)ccc(c23)C1=O)NO | 360
